Measurements as given in ChEMBL document CHEMBL3808360, “Discovery of Potent Non-Nucleoside Inhibitors of Dengue Viral RNA-Dependent RNA Polymerase from a Fragment Hit Using Structure-Based Drug Design” (J Med Chem, 2016).
Calls of active or inactive are those of the source. The calls are words filed in the database; no cut-off is given here.

Tests used:
[1] = Inhibition of RdRp activity of Dengue virus 4 full length NS5 preincubated for 15 mins followed by RNA and NTP addition measured after 120 mins; parameters: species or system dengue virus type 4
Procedure, shortened: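 Reaction with 100 nM DENV4 full-length NS5 and 100 nM in vitro transcribed DENV4 mini-genome RNA template (575 nt, linked 5'-3' UTRs). NTPs: 20 µM each ATP, GTP and UTP plus 5 µM ATTO-CTP. Compound (two-fold series from 20 or 100 µM) preincubated with enzyme 15 min at room temperature. RNA/NTP mix added; run 120 min. Stopped with alkaline phosphatase stop buffer, 60 min. Fluorescence read at ex 422/em 566 nm. Duplicate wells; IC₅₀ from variable-slope sigmoidal fit.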

[2] = Binding affinity to Dengue virus 4 NS5 RdRp (274 to 900 residues) by ITC method; parameters: species or system dengue virus type 4
Procedure, shortened: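 DENV-4 RdRp (residues 274-900) at 30-50 µM in the cell, in 20 mM HEPES pH 7.0, 300 mM NaCl, 2 mM TCEP, DMSO matched to ligand. Ligand diluted from a 50 mM DMSO stock into the same buffer, typically 2.5 mM in the syringe. Run at 25°C: one 0.4 µl injection, then 15 × 2.6 µl. Heat of dilution into buffer subtracted.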

[3] = Binding affinity to biotinylated Dengue virus 4 NS5 RdRp by surface plasmon resonance analysis; parameters: species or system dengue virus type 4
Procedure, shortened: (§1)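 Blank reference cell. Compound run as a 7-point 2-fold series, typically from 200 µM, with zero-concentration subtraction. Flow 30 µL/min, 45 s contact, 60-600 s dissociation, run from low to high concentration.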

[4] = Dissociation constant, pKa of the compound; format: physicochemical
[5] = Lipophilicity, log D of the compound at pH 7.4; format: physicochemical; settings: buffer
dengue virus type 1 [6] = test: Antiviral activity against Dengue virus 1 MY97-10245 infected in human A549 cells assessed as reduction in DENV envelope protein level up to 50 uM after 48 hrs; format: functional, organism-based
Procedure, shortened: (§2)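 A549 cells (~7×10^3/well) seeded in Ham's F-12K with 2% FBS, 1 mM L-glutamine and 1% penicillin-streptomycin, held overnight at 37°C, 5% CO₂. Infected at 24 h post-seeding (DENV1 MOI 0.5, DENV2 MOI 0.3, DENV3 MOI 1, DENV4 MOI 0.5). Compound added at once as a 10-point, 3-fold series, 0.5% DMSO final. Fixed at 48 h with 4% paraformaldehyde. Stained with Dylight 488-4G2 anti-envelope antibody and DRAQ5 nuclear stain. Envelope protein quantified by high-content imaging; EC₅₀ calculated.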

dengue virus type 2 [7] = test: Antiviral activity against Dengue virus 2 MY97-10340 infected in human A549 cells assessed as reduction in DENV envelope protein level up to 50 uM after 48 hrs; format: functional, organism-based; procedure, shortened: as §2
dengue virus type 3 [8] = test: Antiviral activity against Dengue virus 3 MY05-34640 infected in human A549 cells assessed as reduction in DENV envelope protein level up to 50 uM after 48 hrs; format: functional, organism-based; procedure, shortened: as §2
dengue virus type 4 [9] = test: Antiviral activity against Dengue virus 4 MY01-22713 infected in human A549 cells assessed as reduction in DENV envelope protein level up to 50 uM after 48 hrs; format: functional, organism-based; procedure, shortened: as §2
[10] = Apparent permeability across apical to basolateral side in human Caco2 cells at pH 7.4; format: ADME, cell-based; settings: Caco-2, pH 7.4
Procedure, shortened: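 Apical-to-basal Caco-2 permeability measured at pH 7.4.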

dengue virus type 1 [11] = test: Antiviral activity against Dengue virus 1 MY97-10245 infected in human A549 cells assessed as reduction in DENV envelope protein level after 48 hrs; format: functional, organism-based; settings: MY97-10245, A549, 48 h; procedure, shortened: as §2
dengue virus type 2 [12] = test: Antiviral activity against Dengue virus 2 MY97-10340 infected in human A549 cells assessed as reduction in DENV envelope protein level after 48 hrs; format: functional, organism-based; settings: MY97-10340, A549, 48 h; procedure, shortened: as §2
dengue virus type 3 [13] = test: Antiviral activity against Dengue virus 3 MY05-34640 infected in human A549 cells assessed as reduction in DENV envelope protein level after 48 hrs; format: functional, organism-based; settings: MY05-34640, A549, 48 h; procedure, shortened: as §2
dengue virus type 4 [14] = test: Antiviral activity against Dengue virus 4 MY01-22713 infected in human A549 cells assessed as reduction in DENV envelope protein level after 48 hrs; format: functional, organism-based; settings: MY01-22713, A549, 48 h; procedure, shortened: as §2
[15] = Inhibition of RdRp activity of Dengue virus 3 NS5; parameters: species or system dengue virus type 3
[16] = Binding affinity to Dengue virus 3 NS5 RdRp by surface plasmon resonance analysis; parameters: species or system dengue virus type 3; procedure, shortened: as §1
[17] = Inhibition of RdRp activity of Dengue virus 4 of NS5 preincubated with enzyme followed by RNA and NTP addition; parameters: species or system dengue virus type 4
[18] = Binding affinity to N-terminal AviTag Dengue virus 3 NS5 RdRp (263 to 900 residues) expressed in Escherichia coli BL21 cells by surface plasmon resonance analysis; parameters: species or system dengue virus type 3; procedure, shortened: as §1
[19] = Inhibition of RdRp activity of Dengue virus 1 NS5 preincubated for 15 mins followed by RNA and NTP addition measured after 120 mins; parameters: species or system dengue virus type 1
[20] = Inhibition of RdRp activity of Dengue virus 2 NS5 preincubated for 15 mins followed by RNA and NTP addition measured after 120 mins; parameters: species or system dengue virus type 2
[21] = Inhibition of RdRp activity of Dengue virus 3 NS5 preincubated for 15 mins followed by RNA and NTP addition measured after 120 mins; parameters: species or system dengue virus type 3
[22] = Cytotoxicity against human HepG2 cells; format: cell-based

COc1cc(C)c(C(=O)O)cc1-c1ccc(C#CCO)s1
IC50 [1]: 0.53 µM | Kd [2]: 1.6 µM | Kd [3]: 0.11 µM | pKa [4]: 4.2 | logD [5]: 1.2 | Activity (dengue virus type 1 [6]): inactive | Activity (dengue virus type 2 [7]): inactive | Activity (dengue virus type 3 [8]): inactive | Activity (dengue virus type 4 [9]): inactive

COc1cc(C)c(S(=O)(=O)NC(C)=O)cc1-c1ccc(C#CCO)s1
IC50 [1]: 2.5 µM | pKa [4]: 4.8 | logD [5]: 0.78

COc1cc(C)c(C(=O)NS(=O)(=O)c2ccccc2)cc1-c1ccc(C#CCO)s1
IC50 [1]: 0.17 µM | Papp A→B [10]: 0.5 ×10⁻⁶ cm/s | pKa [4]: 3.8 | logD [5]: 1.7 | EC50 (dengue virus type 1 [11]): 31 µM | EC50 (dengue virus type 2 [12]): 34 µM | EC50 (dengue virus type 3 [13]): 18 µM | EC50 (dengue virus type 4 [14]): 41 µM

O=C(O)Cc1ccc(O)c(-c2ccccc2)c1
IC50 [15]: 769 µM | Kd [16]: 200 µM

N#Cc1ccc(-c2cc(CC(=O)O)cc(CC(=O)O)c2)s1
IC50 [1]: 199 µM | Kd [2]: 134 µM

COc1cc(C)c(-c2noc(=O)[nH]2)cc1-c1ccc(C#CCO)s1
IC50 [1]: 3.2 µM | pKa [4]: 5.5 | logD [5]: 1.9

COc1ccc(-c2nnn[nH]2)cc1-c1ccc(C#CCO)s1
IC50 [1]: 2.4 µM | Papp A→B [10]: 1.39 ×10⁻⁶ cm/s

O=C(O)Cc1cc(CC(=O)O)cc(-c2ccccc2Cl)c1
IC50 [1]: 192 µM

COc1ccc(CC(=O)O)cc1-c1ccccc1
IC50 [17]: 734 µM | Kd [18]: 613 µM

COc1cccc(S(=O)(=O)NC(=O)c2cc(-c3ccc(C#CCO)s3)c(Cl)cc2OC)c1
IC50 [1]: 0.14 µM | Kd [3]: 0.01 µM | pKa [4]: 3.8 | logD [5]: 0.9 | EC50 (dengue virus type 1 [11]): 6.8 µM | EC50 (dengue virus type 2 [12]): 13 µM | EC50 (dengue virus type 3 [13]): 5.5 µM | EC50 (dengue virus type 4 [14]): 7 µM

COc1cc(C)c(C(=O)NS(C)(=O)=O)cc1-c1ccc(C#CCO)s1
IC50 [1]: 0.34 µM | Kd [2]: 2 µM | Kd [3]: 0.12 µM | Papp A→B [10]: 0.5 ×10⁻⁶ cm/s | pKa [4]: 4 | logD [5]: 0.8 | EC50 (dengue virus type 1 [11]): > 50 µM | EC50 (dengue virus type 2 [12]): > 50 µM | EC50 (dengue virus type 3 [13]): > 50 µM | EC50 (dengue virus type 4 [14]): > 50 µM | Activity (dengue virus type 1 [6]): inactive | Activity (dengue virus type 2 [7]): inactive | Activity (dengue virus type 3 [8]): inactive | Activity (dengue virus type 4 [9]): inactive

O=C(O)Cc1cc(CC(=O)O)cc(-c2cccc(Cl)c2)c1
IC50 [1]: 141 µM

COc1cc(C)c(-c2ncc[nH]2)cc1-c1ccc(C#CCO)s1
IC50 [1]: 44 µM | pKa [4]: 6.6 | logD [5]: 3.6

O=C(O)Cc1cc(CC(=O)O)cc(-c2ccc(C#CCCO)s2)c1
IC50 [1]: 29 µM | Kd [2]: 34 µM

O=C(O)Cc1cc(CC(=O)O)cc(-c2cccs2)c1
IC50 [1]: 15 µM | Kd [2]: 28 µM

COc1ccc(CC(=O)O)cc1-c1ccc(C#CCO)s1
IC50 [1]: 7.5 µM | Kd [2]: 14 µM | Kd [3]: 2.2 µM | Papp A→B [10]: 2.73 ×10⁻⁶ cm/s

O=C(O)Cc1cc(CC(=O)O)cc(-c2ccc(Cl)s2)c1
Kd [2]: 33 µM

O=C(O)Cc1cc(CC(=O)O)cc(-c2ccco2)c1
IC50 [1]: 211 µM | Kd [2]: 552 µM

O=C(O)Cc1cc(CC(=O)O)cc(-c2ccc(Cl)cc2)c1
IC50 [1]: 62 µM

COc1cccc(S(=O)(=O)NC(=O)c2cc(-c3ccc(C#CCO)s3)c(OC)cc2OC)c1
IC50 [19]: 0.068 µM | IC50 [20]: 0.11 µM | IC50 [21]: 0.048 µM | Kd [3]: 0.07 µM | Papp A→B [10]: 3.91 ×10⁻⁶ cm/s | pKa [4]: 4.7 | logD [5]: 1.6 | EC50 (dengue virus type 1 [11]): 1.8 µM | EC50 (dengue virus type 2 [12]): 2.3 µM | EC50 (dengue virus type 3 [13]): 1.8 µM | EC50 (dengue virus type 4 [14]): 1.8 µM | CC50 [22]: > 50 µM

O=C(O)Cc1cc(CC(=O)O)cc(-c2ccccc2)c1
IC50 [1]: 177 µM | Kd [2]: 154 µM

Cc1ccc(-c2cc(CC(=O)O)cc(CC(=O)O)c2)s1
IC50 [1]: 96 µM

COc1ccc(C(=O)O)cc1-c1ccc(C#CCO)s1
IC50 [1]: 2.3 µM | Kd [2]: 3.8 µM | Kd [3]: 1.7 µM | pKa [4]: 4.2 | logD [5]: 0.79

O=C(O)Cc1cc(CC(=O)O)cc(-c2ccc(C#CCO)s2)c1
IC50 [19]: 0.3 µM | IC50 [20]: 2.2 µM | IC50 [21]: 0.5 µM | Papp A→B [10]: 0.51 ×10⁻⁶ cm/s

COc1cc(OC)c(-c2ccc(C#CCO)s2)cc1C(=O)NS(=O)(=O)c1ccccc1
IC50 [1]: 0.25 µM | Kd [3]: 0.09 µM | Papp A→B [10]: 10.8 ×10⁻⁶ cm/s | pKa [4]: 4.8 | logD [5]: 1.5 | EC50 (dengue virus type 1 [11]): 15 µM | EC50 (dengue virus type 2 [12]): 37 µM | EC50 (dengue virus type 3 [13]): 7.3 µM | EC50 (dengue virus type 4 [14]): 14 µM

O=C(O)Cc1cc(CC(=O)O)cc(-c2ccc(Br)s2)c1
IC50 [1]: 39 µM | Kd [2]: 46 µM
